Measured values from different studies.
Lines come from different studies, so protocols differ.
Target: Casein kinase I isoform epsilon (CSNK1E, Homo sapiens, UniProt P49674)

Structure (SMILES) | test | setting | remaining binding [%]
O=C(NCCCN1CCOCC1)c1ccc(Nc2nccc(-c3cc4ccccc4s3)n2)cc1 | binding, competition with immobilised ligand | 1 µM | 100
COc1cnc(Nc2cccc(S(N)(=O)=O)c2)nc1N1CCN(c2ccccc2)CC1 | binding, competition with immobilised ligand | 1 µM | 100
CN(C)c1nccc(-c2cnc3ncccn23)n1 | binding | 1 µM | 65
O=C(NCCCN1CCOCC1)c1ccc(Nc2ncc(Cl)c(-c3ccc(Cl)s3)n2)cc1 | binding, competition with immobilised ligand | 1 µM | 100
Cc1cc(C)c(-n2ccn3nc(-c4cccnc4)cc23)cc1NC(=O)c1cc(C#N)cc(S(F)(F)(F)(F)F)c1 | cell-free assay, competition with immobilised ligand | 0.1 µM | 98.7
C[C@@H]1CCN(c2nccc(-c3cnn4ncccc34)n2)C1 | binding | 1 µM | 86
C=CC(=O)N1CCC(C(=O)NCC(=O)N2CCN(c3nc(-c4cnc(N)nc4C(F)F)nc(N4CCOCC4)n3)CC2)CC1 | binding, competition with immobilised ligand | 1 µM | 87
c1cnn2ncc(-c3ccnc(N4CCC45COC5)n3)c2c1 | binding | 1 µM | 53
CC(=O)N1CCC(c2ccc(C(=O)NC(=N)N)cc2C(F)(F)F)CC1 | cell-free assay, competition with immobilised ligand | 1 µM | 100
F[C@@H]1CCN(c2nccc(-c3cnn4ncccc34)n2)C1 | binding | 1 µM | 85
CCN1CCN(Cc2ccc(C(=O)Nc3ccc(C)c(Oc4ccc5c(c4)CC(=O)N5)c3)cc2C(F)(F)F)CC1 | binding, competition with immobilised ligand | 1 µM | 100
O=C(NCC1CCOCC1)c1n[nH]cc1NC(=O)c1c(F)cccc1F | binding, competition with immobilised ligand | 1 µM | 81
O=c1nc(-c2ccccn2)sc2ccccc12 | binding, competition with immobilised ligand | 1 µM | 88
CN(CCCC(F)(F)F)c1nccc(-c2cnn3ncccc23)n1 | binding | 1 µM | 100
Cc1c(NC(=O)c2cc(C(N)=O)nc3cc(F)ccc23)c(C(F)(F)F)nn1Cc1ccc(C(C)(C)C)cc1 | cell-free assay, competition with immobilised ligand | 1 µM | 91
c1cncc(-c2cccc(Nc3nccc(NC4CCCCC4)n3)c2)c1 | binding, competition with immobilised ligand | 10 µM | 11
CN(c1ccnc(CNc2nc(Nc3ccc4c(c3)CC(=O)N4)ncc2C(F)(F)F)n1)S(C)(=O)=O | cell-free assay, competition with immobilised ligand | 1 µM | 100
N[C@@H]1CCN(c2nccc(-c3cnn4ncccc34)n2)C1 | binding | 1 µM | 31
Cc1nc(N2CC[C@@H](O)C2)ncc1-c1cc(C(F)(F)F)cc2[nH]ncc12 | binding, competition with immobilised ligand | 1 µM | 79
COc1cnc(Nc2cccc(S(N)(=O)=O)c2)nc1N1CCN(c2ccccc2)C(=O)C1 | binding, competition with immobilised ligand | 1 µM | 100
O=C1NC(c2ccccn2)Sc2ccccc21 (stereo not shown) | cell-free assay, competition with immobilised ligand | 1 µM | 98
O=C(c1ccc(Nc2ncc(Cl)c(-c3ccc(Cl)s3)n2)cc1)N1CCC(N2CCCC2)CC1 | binding, competition with immobilised ligand | 1 µM | 100
